Experimental data as given in ChEMBL document CHEMBL3108751, “Isomannide-based peptidomimetics as inhibitors for human tissue kallikreins 5 and 7” (ACS Med Chem Lett, 2014).
The source made the active and inactive calls. The rule behind the calls is not given here.

Key:
[1] = target: Kallikrein-6 (Homo sapiens) (UniProt Q92876); assay: Inhibition of human KLK6 at 1 to 500 uM after 5 mins by spectrophotometry
Kallikrein-5 [2] = target: T1, Kallikrein-5 (Homo sapiens, UniProt Q9Y337); assay: Inhibition of human recombinant KLK5 expressed in baculovirus-infected insect cell system using Abz-KLRSSKQ-Eddnp as substrate incubated for 5 mins prior to substrate addition by FRET assay
T1 sequence (Q9Y337 whole entry): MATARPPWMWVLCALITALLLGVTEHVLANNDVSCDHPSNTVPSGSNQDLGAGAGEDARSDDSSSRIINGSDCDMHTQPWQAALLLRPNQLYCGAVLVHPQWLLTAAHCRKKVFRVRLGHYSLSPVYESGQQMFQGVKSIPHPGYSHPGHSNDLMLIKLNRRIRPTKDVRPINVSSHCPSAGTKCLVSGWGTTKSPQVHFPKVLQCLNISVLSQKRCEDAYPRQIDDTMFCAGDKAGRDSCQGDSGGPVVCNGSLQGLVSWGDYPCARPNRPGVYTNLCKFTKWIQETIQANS

Kallikrein-7 [3] = target: T2, Kallikrein-7 (Homo sapiens, UniProt P49862); assay: Competitive inhibition of human recombinant KLK7 expressed in baculovirus-infected insect cell system using Abz-KLYSSKQ-Eddnp as substrate incubated for 5 mins prior to substrate addition by Lineweaver-Burk plot analysis
Summary of the method: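 Mechanism was assessed from rates measured without inhibitor and at three inhibitor concentrations. Lineweaver–Burk plots were used to assign the inhibition type and derive Ki.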

Kallikrein-5 [4] = target: T1, Kallikrein-5; assay: Competitive inhibition of human recombinant KLK5 expressed in baculovirus-infected insect cell system using Abz-KLRSSKQ-Eddnp as substrate incubated for 5 mins prior to substrate addition by Lineweaver-Burk plot analysis
Summary of the method: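 FRET substrate Abz-KLRSSKQ-EDDnp hydrolysed by KLK5, with no inhibitor and with 0.5, 1.0 and 2.0 μM inhibitor. Lineweaver–Burk plots were fitted by linear regression. Ki was taken from a secondary plot of Km/Vmax against inhibitor concentration.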

[5] = target: Kallikrein-1 (Homo sapiens) (UniProt P06870); assay: Inhibition of human KLK1 at 1 to 500 uM after 5 mins by spectrophotometry
Kallikrein-7 [6] = target: T2, Kallikrein-7; assay: Inhibition of human recombinant KLK7 expressed in baculovirus-infected insect cell system using Abz-KLYSSKQ-Eddnp as substrate incubated for 5 mins prior to substrate addition by FRET assay
Homo sapiens [7] = organism: Homo sapiens; assay: Selectivity ratio of IC50 for human recombinant KLK7 to IC50 for human recombinant KLK5
Homo sapiens [8] = organism: Homo sapiens; assay: Selectivity ratio of IC50 for human recombinant KLK5 to IC50 for human recombinant KLK7

Sequence of Kallikrein-1 (Homo sapiens) (P06870 25-262 limits assumed): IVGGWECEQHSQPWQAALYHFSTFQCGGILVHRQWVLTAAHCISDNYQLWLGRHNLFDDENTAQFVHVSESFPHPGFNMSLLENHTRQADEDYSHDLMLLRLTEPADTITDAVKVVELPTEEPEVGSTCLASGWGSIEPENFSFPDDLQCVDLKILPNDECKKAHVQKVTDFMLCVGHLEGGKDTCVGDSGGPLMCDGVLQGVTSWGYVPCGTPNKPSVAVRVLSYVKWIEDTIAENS
T2 sequence (P49862 whole entry): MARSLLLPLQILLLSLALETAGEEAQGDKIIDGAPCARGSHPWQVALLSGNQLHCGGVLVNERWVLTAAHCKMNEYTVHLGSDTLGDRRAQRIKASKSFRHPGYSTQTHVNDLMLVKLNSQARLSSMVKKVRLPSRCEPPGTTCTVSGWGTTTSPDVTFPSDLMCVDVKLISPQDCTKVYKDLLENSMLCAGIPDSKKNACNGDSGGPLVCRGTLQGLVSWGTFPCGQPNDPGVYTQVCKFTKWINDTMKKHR

Row | Compound | inhibition [1] | IC50 (Kallikrein-5 [2]) [µM] | Ki (Kallikrein-7 [3]) [µM] | Ki (Kallikrein-5 [4]) [µM] | inhibition [5] | IC50 (Kallikrein-7 [6]) [µM] | Ratio IC50 (Homo sapiens [7]) | Ratio IC50 (Homo sapiens [8])
1 | CC(C)(C)OC(=O)N[C@H](COCc1ccccc1)C(=O)O[C@@H]1CO[C@H]2[C@@H]1OC[C@H]2OCc1ccccc1 | inactive | 15.5 | 2.3 | 2.4 | inactive | 16 |  | 
2 | O=C(OC1CO[C@H]2[C@@H]1OC[C@H]2OCc1ccccc1)[C@H](Cc1ccccc1)NC(=O)[C@@H]1CCCN1C(=O)OCc1ccccc1 (single isomer, unassigned) | inactive | 3.9 | 2.8 | 0.4 | inactive | 19.6 | 5 | 
3 | CC(C)(C)OC(=O)N[C@@H](CC(=O)OCc1ccccc1)C(=O)O[C@@H]1CO[C@H]2[C@@H]1OC[C@H]2OCc1ccccc1 | inactive | 4.7 | 1.3 | 0.6 | inactive | 10.2 |  | 
4 | CC(C)(C)OC(=O)N1CCC[C@H]1C(=O)O[C@@H]1CO[C@H]2[C@@H]1OC[C@H]2OCc1ccccc1 | inactive | 521 | 15.6 |  | inactive | 24.4 |  | 21.3
5 | CC(C)(C)OC(=O)N[C@@H](CCCCNC(=O)OCc1ccccc1)C(=O)O[C@@H]1CO[C@H]2[C@@H]1OC[C@H]2OCc1ccccc1 | inactive | 9 | 1.4 | 0.7 | inactive | 13.7 |  | 
6 | CC(C)(C)OC(=O)N[C@H](COCc1ccccc1)C(=O)N[C@H]1CO[C@H]2[C@@H]1OC[C@H]2OCc1ccccc1 | inactive | 53.9 |  |  | inactive | 84.5 |  | 
7 | CC(C)[C@@H](NC(=O)OC(C)(C)C)C(=O)N[C@H]1CO[C@H]2[C@@H]1OC[C@H]2OCc1ccccc1 | inactive | 480 |  |  | inactive | > 1000 |  | 
8 | O=C(N[C@H]1CO[C@H]2[C@@H]1OC[C@H]2OCc1ccccc1)[C@H](Cc1ccccc1)NC(=O)[C@@H]1CCCN1C(=O)OCc1ccccc1 | inactive | 157 |  |  | inactive | 249 |  | 
9 | O=C(N[C@H]1CO[C@H]2[C@@H]1OC[C@H]2OCc1ccccc1)[C@H]1CCCN1C(=O)OCc1ccccc1 | inactive | 321 | 15.1 |  | inactive | 23.6 |  | 
10 | O=C(O[C@@H]1CO[C@H]2[C@@H]1OC[C@H]2OCc1ccccc1)[C@H]1CCCN1C(=O)OCc1ccccc1 | inactive | 3.7 | 1.9 | 0.3 | inactive | 16.6 | 4 | 
11 | CC(C)(C)OC(=O)N[C@@H](CCCCNC(=O)OCc1ccccc1)C(=O)N[C@H]1CO[C@H]2[C@@H]1OC[C@H]2OCc1ccccc1 | inactive | 13.3 | 2.9 | 2.4 | inactive | 23.6 |  | 
12 | CC(C)(C)OC(=O)N[C@H](Cc1c[nH]c2ccccc12)C(=O)O[C@@H]1CO[C@H]2[C@@H]1OC[C@H]2OCc1ccccc1 | inactive | 377 |  |  | inactive | 59.2 |  | 6
13 | CC(C)(C)OC(=O)N[C@H](CCCN/C(=N\C(=O)OCc1ccccc1)NC(=O)OCc1ccccc1)C(=O)N[C@H]1CO[C@H]2[C@@H]1OC[C@H]2OCc1ccccc1 | inactive | 11.8 | 2.4 | 1.7 | inactive | 16.9 |  | 

Further lines, results first:

Row | inhibition [1] | IC50 (Kallikrein-5 [2]) [µM] | Ki (Kallikrein-7 [3]) [µM] | Ki (Kallikrein-5 [4]) [µM] | inhibition [5] | IC50 (Kallikrein-7 [6]) [µM] | Ratio IC50 (Homo sapiens [7]) | Ratio IC50 (Homo sapiens [8]) | Compound
14 | inactive | 21.7 | 3.8 | 3.4 | inactive | 56.6 |  |  | CC(C)[C@H](NC(=O)OCc1ccccc1)C(=O)N[C@H](Cc1ccccc1)C(=O)N[C@H]1CO[C@H]2[C@@H]1OC[C@H]2OCc1ccccc1
15 | inactive | 39.2 |  | 28.2 | inactive | 418 |  |  | CC(C)(C)OC(=O)N[C@H](Cc1c[nH]c2ccccc12)C(=O)N[C@H]1CO[C@H]2[C@@H]1OC[C@H]2OCc1ccccc1
16 |  | 99.2 | 1.8 | 70.7 |  | 13.3 |  |  | O=C(N[C@H]1CO[C@H]2[C@@H]1OC[C@H]2OCc1ccccc1)/C(=C/c1cccs1)NC(=O)c1ccccc1 (stereo in doubt)
17 | inactive | 357 | 18.4 |  | inactive | 28.7 |  |  | CSCC[C@H](NC(=O)OC(C)(C)C)C(=O)O[C@@H]1CO[C@H]2[C@@H]1OC[C@H]2OCc1ccccc1
18 | inactive | 223 |  |  | inactive | 239 |  |  | CC(C)[C@@H](NC(=O)OC(C)(C)C)C(=O)O[C@@H]1CO[C@H]2[C@@H]1OC[C@H]2OCc1ccccc1
19 | inactive | 157 | 4.4 |  | inactive | 27.8 |  | 6 | Cc1ccc(S(=O)(=O)n2cnc(C[C@H](NC(=O)OC(C)(C)C)C(=O)N[C@H]3CO[C@H]4[C@@H]3OC[C@H]4OCc3ccccc3)c2)cc1
20 | inactive | 37 |  | 26.6 | inactive | 457 |  |  | CSCC[C@H](NC(=O)OC(C)(C)C)C(=O)N[C@H]1CO[C@H]2[C@@H]1OC[C@H]2OCc1ccccc1
